ERp5 block: inhibitors of ERp5-driven insulin aggregation, primary screen, biochemical, turbidity, absorbance 650 nm, single point; actives 0.05% (n = 350,000); 90 min; AID 651711, 2012; Protein disulfide-isomerase A6 (Homo sapiens), Q15084; inhibition, % at 9.99 µM;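 active = mean replicate inhibition above about 25%, with every replicate also reaching it, limit read from the data, passing the limit was not always enough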
S100A4 MyoIIA: inhibitors of S100A4-myosin IIA peptide binding, primary screen, biochemical, fluorescence polarization, TAMRA-MyoIIA peptide. Protein S100-A4 (Homo sapiens), P26447. inhibition, % at 10.7 µM. AID 652163, 2013. actives 0.14% (n = 360,000);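 active = mean inhibition of at least 70% across replicates, with every replicate also reaching that level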
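System – human S100A4 monomer protein, biochemical binding assay · Buffer or medium – Calcium-containing HEPES buffer, pH 7.2 · Timing – 5 min between mix addition and reading · Also added – TAMRA-labelled myosin IIA heavy-chain peptide probe, 5 nM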
INS-1E GSIS act: GLuc luminescence reporter in INS-1E cells, primary screen for activators of glucose-dependent secretion of insulin | INS-1E GLuc reporter insulin secretion, 2-3 h | activation, % at 16.6 µM | actives 0.61% (n = 370,000) | AID 743287, 2014;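 active = lowest replicate activation of at least 40%, so every replicate reaches that level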;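 also: 0% = median of neutral control wells and 100% = median of IBMX positive control wells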
PDI turbidity: inhibitors of human PDI, primary screen, biochemical, turbidity, single point, plate reader | Protein disulfide-isomerase (Homo sapiens), P07237 | PDI insulin aggregation turbidity, A650, 90 min | inhibition, % at 10 µM | actives 0.052% (n = 350,000) | AID 588391, 2011;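 active = mean inhibition across replicates of 30% or more, whatever share of single replicates reach that level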
Target sequence (P07237 whole entry, looked up): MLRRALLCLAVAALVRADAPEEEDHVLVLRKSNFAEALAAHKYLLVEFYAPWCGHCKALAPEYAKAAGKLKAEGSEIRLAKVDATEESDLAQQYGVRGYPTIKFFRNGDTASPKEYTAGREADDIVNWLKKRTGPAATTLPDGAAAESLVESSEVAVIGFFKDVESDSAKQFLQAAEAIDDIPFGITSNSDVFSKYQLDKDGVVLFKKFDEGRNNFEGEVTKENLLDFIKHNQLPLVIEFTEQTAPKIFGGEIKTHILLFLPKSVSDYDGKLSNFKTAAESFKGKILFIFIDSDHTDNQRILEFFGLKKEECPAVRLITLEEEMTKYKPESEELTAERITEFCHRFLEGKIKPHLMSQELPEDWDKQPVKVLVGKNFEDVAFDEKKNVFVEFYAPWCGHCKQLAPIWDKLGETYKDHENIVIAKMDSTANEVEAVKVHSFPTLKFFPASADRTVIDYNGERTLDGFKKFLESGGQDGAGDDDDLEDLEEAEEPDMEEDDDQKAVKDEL
SIRT5 block: SIRT5 desuccinylase inhibitors, primary screen, biochemical, fluorescence imaging, single point, set 5; NAD-dependent protein deacylase sirtuin-5, mitochondrial (Homo sapiens), Q9NXA8; Purified SirT5, succinyl-peptide AMC, trypsin-coupled fluorescence; inhibition, % at 15 µM; actives 1.1% (n = 330,000); AID 652115, 2013; in the data active = inhibition above about 15%
Numbers without * were called inactive; x = no result shown; ! = not confirmed by another sample. Only some compounds are listed: those with a hit (about 1.5% of all), similar ones and a draw of the others.

SMILES | ERp5 block | S100A4 MyoIIA | INS-1E GSIS act | PDI turbidity | SIRT5 block
COC(=O)c1ccc(Cn2c(O)c(N=NC(N)=S)c3ccccc32)o1 | 2 | -3 | 64* | 6 | 0
Cc1ccc(C)c(C(=O)CCC(=O)N2CCN(c3cccc(C(F)(F)F)c3)CC2)c1 | 2 | -1 | -18 | 5 | 7
COc1ccc(NC(=O)Nc2cccc3c2O[C@H](CN(C)CC2CCCCC2)[C@@H](C)CN([C@H](C)CO)C3=O)cc1 | -3 | 1 | -15 | x | 3
Cc1ccc(C2c3c(-c4ccccc4)n[nH]c3C(=O)N2c2ccccc2)cc1 (stereo not drawn) | -4 | 31 | -4 | x | 3
C/C=C/c1ccc([C@@H]2[C@@H](CN(C)C(=O)C3CC3)N(C(=O)C3CC3)[C@H]2CO)cc1 | 2 | -1 | -13 | x | 3
COc1ccc2c(c1)[C@@]1(OCCC=C[C@H]1C)C(=O)N2C/C=C(\C)CCC=C(C)C | 5 | -8 | -22 | x | -1
C[C@@H]1CN([C@H](C)CO)S(=O)(=O)c2ccc(C#CCN(C)C)cc2O[C@H]1CN(C)S(=O)(=O)c1cccc(F)c1 | 3 | -11 | 1 | x | 6
C[C@@H]1CN([C@@H](C)CO)C(=O)c2cc(NS(=O)(=O)c3ccccc3)ccc2O[C@@H](C)CCCCO[C@H]1CN(C)C(=O)CCCN(C)C | 0 | -5 | 18 | x | -4
CN1c2ccsc2C(O)=C(C(=O)Nc2ccccc2)S1(=O)=O | x | x | x | 1 | x
O=[N+]([O-])c1ccc(C(O)CN2CCN(C/C=C/c3ccccc3)CC2)cc1 (stereo not drawn) | 2 | -1 | 51* | -3 | -2
CC(C)CC#Cc1ccc2c(c1)O[C@H](CN(C)C(=O)c1ccccc1)[C@@H](C)CN([C@@H](C)CO)S2(=O)=O | 5 | -1 | -35 | x | 8
CCCNC(=O)N1CC(=O)N2[C@@H](CO)[C@H](c3ccc(-c4ccc(F)cc4)cc3)[C@@H]2C1 | -2 | 1 | -2 | x | 1
C[C@@H]1CN([C@H](C)CO)C(=O)c2cc(NC(=O)Nc3cccc4ccccc34)ccc2O[C@@H]1CN(C)Cc1ccc2c(c1)OCO2 | 3 | 7 | -22 | x | 15*
O=C(NCc1ccccn1)c1ccccc1OCc1ccc(Cl)cc1Cl | -17 | 2 | 49* | -5 | 0
Cc1cc(C)c2c(C)nn(C3CCCCC3)c2n1 | x | x | 71* | -10 | x
COc1ccc(CCNC(=O)COC(=O)CSc2ccc([N+](=O)[O-])cc2)cc1OC | 1 | 26 | 46 | -2 | 7
COc1ccc(CN2C[C@@H](O)COC[C@H]3O[C@H](CC(=O)N4CCc5ccccc5C4)CC[C@@H]32)cc1 | 0 | 2 | 13 | x | 1
O=[N+]([O-])c1cccc(/C=N/n2c(-c3cccnc3)n[nH]c2=S)c1 | x | x | 54* | -19 | x
OC[C@H]1[C@@H](c2ccc(-c3cccc(F)c3)cc2)[C@H]2CN(CCC(F)(F)F)CCCCN21 | 3 | -18 | -16 | x | 24*
CCC(=O)Nc1ccc2c(c1)OC[C@H](C)N(Cc1ccccc1OC)C[C@H](C)[C@@H](OC)CN(C)C2=O | x | 4 | 7 | x | 3
COc1ccc(-c2nnc3sc(-c4ccco4)nn23)cc1OC | x | x | 59* | 4 | x

Screening results as filed in PubChem.
